Active and inactive are the calls of the source. No cut-off for these calls is given here.

The nature of data set [1]: Ex vivo inhibition of MAOA in CD1 mouse brain homogenates assessed as MAOA level at 3 mg/kg, po administered via gavage for 7 days and measured 1 hr post last dose by monoamine oxidase assay (reference value: 0.39 +/- 0.04 nmol/min/mg). As to conditions: time 7 day. The format is functional.
Data set [2] in a line: Cytotoxicity against human HepG2 cells assessed as cell viability at 15 uM incubated for 2 hrs by MTT assay relative to control. The format is cell-based. As to conditions: read-out: Activity. A digest of the protocol:
(§1)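 HepG2 human hepatoma cells; viability read by MTT assay, with 0.1% DMSO as vehicle control. Viability given as % of control, mean ± SEM (n = 3); p < 0.05 taken as significant.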
(In general: Tetrazolium dyes change colour on reduction, which living cells bring about.)

Data set [3] addresses T1, Amine oxidase [flavin-containing] A (Homo sapiens, UniProt P21397).
T1 sequence (P21397 whole entry): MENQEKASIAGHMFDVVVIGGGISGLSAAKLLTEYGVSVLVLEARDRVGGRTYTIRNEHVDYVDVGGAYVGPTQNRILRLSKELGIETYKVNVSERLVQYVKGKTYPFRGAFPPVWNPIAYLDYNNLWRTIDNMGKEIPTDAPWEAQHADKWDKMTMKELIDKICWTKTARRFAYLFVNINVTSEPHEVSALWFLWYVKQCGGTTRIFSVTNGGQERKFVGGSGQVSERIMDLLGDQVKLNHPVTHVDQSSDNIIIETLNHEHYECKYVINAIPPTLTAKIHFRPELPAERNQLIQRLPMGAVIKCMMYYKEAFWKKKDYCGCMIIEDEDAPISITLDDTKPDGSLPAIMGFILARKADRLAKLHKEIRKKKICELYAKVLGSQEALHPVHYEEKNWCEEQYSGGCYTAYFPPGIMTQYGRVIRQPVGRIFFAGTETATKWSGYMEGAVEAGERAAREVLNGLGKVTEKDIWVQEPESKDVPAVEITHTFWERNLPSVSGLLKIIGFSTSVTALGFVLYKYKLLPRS
In words: Reversible inhibition of human MAO-A assessed as residual enzyme activity at 4 fold IC50 incubated for 15 mins and measured 24 hrs post dialysis by dialysis method relative to control. As to conditions: 24.25 h, time 1455 min. A digest of the protocol:
(§2)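 Dialysed (MWCO 12 000) at 4 °C for 24 h against 100 mM potassium phosphate pH 7.4, 5% sucrose, buffer changed twice. Dialysed and undialysed mixtures assayed together; residual activity from triplicates.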

Data set [4] can be described thus: Ex vivo inhibition of MAOA in CD1 mouse brain homogenates assessed as inhibition of 5-HT deamination by measuring 5-HIAA metabolite levels by using at 1 mg/kg, po administered via gavage for 7 days and measured 1 hr post last dose by HPLC analysis (reference value: 0.33 +/- 0.02 ug/g). The format is functional. As to conditions: time 7 day.
In data set [5] the target is T1, Amine oxidase [flavin-containing] A. In words: Reversible inhibition of human MAO-A assessed as residual enzyme activity at 4 fold IC50 incubated for 15 mins and measured before dialysis by dialysis method relative to control. A digest of the protocol:
as §2

Data set [6] in a line: Ex vivo inhibition of MAOA in CD1 mouse brain homogenates assessed as 5-HT levels at 1 mg/kg, po administered via gavage for 7 days and measured 1 hr post last dose by ELISA kit method (reference value: 0.78 +/- 0.01 ug/g). As to conditions: time 7 day. The class given is functional.
For data set [7], the target named is T2, Amine oxidase [flavin-containing] B (Homo sapiens, UniProt P27338).
T2 sequence (P27338 whole entry): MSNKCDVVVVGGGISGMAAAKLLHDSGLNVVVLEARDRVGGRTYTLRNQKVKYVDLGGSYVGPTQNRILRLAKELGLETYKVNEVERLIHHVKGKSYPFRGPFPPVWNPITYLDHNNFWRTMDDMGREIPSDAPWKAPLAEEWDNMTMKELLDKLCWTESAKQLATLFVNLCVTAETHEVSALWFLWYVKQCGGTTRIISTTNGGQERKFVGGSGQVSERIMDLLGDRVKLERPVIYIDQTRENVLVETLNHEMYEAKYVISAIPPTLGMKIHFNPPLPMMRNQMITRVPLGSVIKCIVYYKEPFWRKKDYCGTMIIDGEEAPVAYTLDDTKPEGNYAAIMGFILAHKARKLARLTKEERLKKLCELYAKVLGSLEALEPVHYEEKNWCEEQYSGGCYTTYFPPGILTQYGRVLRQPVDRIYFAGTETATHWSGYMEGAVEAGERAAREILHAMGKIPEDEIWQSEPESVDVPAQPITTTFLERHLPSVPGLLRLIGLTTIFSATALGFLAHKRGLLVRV
In words: Reversible inhibition of human MAO-B assessed as residual enzyme activity at 4 fold IC50 incubated for 15 mins and measured 24 hrs post dialysis relative to control. As to conditions: 24.25 h, time 1455 min. The method in brief: as §2

Data set [8] can be described thus: Cytotoxicity against human HepG2 cells assessed as cell viability at 7.5 uM incubated for 2 hrs by MTT assay relative to control. The class given is cell-based. As to conditions: read-out: Activity. The method in brief:
as §1

Data set [9] in a line: Ex vivo inhibition of MAOA in CD1 mouse brain homogenates assessed as MAOA level at 10 mg/kg, po administered via gavage for 7 days and measured 1 hr post last dose by monoamine oxidase assay (reference value: 0.39 +/- 0.04 nmol/min/mg). The conditions noted are these: time 7 day. The class given is functional.
Data set [10] is described as follows: Ex vivo inhibition of MAOA in CD1 mouse brain homogenates assessed as 5-HT levels at 10 mg/kg, po administered via gavage for 7 days and measured 1 hr post last dose by ELISA kit method (reference value: 0.78 +/- 0.01 ug/g). The class given is functional. The conditions noted are these: time 7 day. In general terms: ELISA stands for enzyme-linked immunosorbent assay.

A short description of data set [11]: Ex vivo inhibition of MAOA in CD1 mouse brain homogenates assessed as MAOA level at 1 mg/kg, po administered via gavage for 7 days and measured 1 hr post last dose by monoamine oxidase assay (reference value: 0.39 +/- 0.04 nmol/min/mg). The conditions noted are these: time 7 day. The format is functional.
Data set [12] in a line: Cytotoxicity against human HepG2 cells assessed as cell viability at 30 uM incubated for 2 hrs by MTT assay relative to control. The format is cell-based. As to conditions: read-out: Activity. A digest of the protocol: as §1
In the next data set the test system is Mus musculus. As to the kind of experiment: Antidepressant-like activity in CD1 mouse assessed as reduction in immobility time at 20 mg/kg, po via gavage administered as […] dose for 7 days and measured 1 h post last dose by Porsolt-forced swim test. The class given is functional, organism-based. The conditions noted are these: time 7.0 day.
The nature of data set [13]: Ex vivo inhibition of MAOA in CD1 mouse brain homogenates assessed as inhibition of 5-HT deamination by measuring 5-HIAA metabolite levels by using at 3 mg/kg, po administered via gavage for 7 days and measured 1 hr post last dose by HPLC analysis (reference value: 0.33 +/- 0.02 ug/g). The class given is functional. As to conditions: time 7 day.
Data set [14] in a line: Ex vivo inhibition of MAOA in CD1 mouse brain homogenates assessed as 5-HT levels at 3 mg/kg, po administered via gavage for 7 days and measured 1 hr post last dose by ELISA kit method (reference value: 0.78 +/- 0.01 ug/g). The format is functional. The conditions noted are these: time 7 day.
Data set [15] can be described thus: Ex vivo inhibition of MAOA in CD1 mouse brain homogenates assessed as inhibition of 5-HT deamination by measuring 5-HIAA metabolite levels by using at 10 mg/kg, po administered via gavage for 7 days and measured 1 hr post last dose by HPLC analysis (reference value: 0.33 +/- 0.02 ug/g). The class given is functional. As to conditions: time 7 day.
In data set [16] the target is T2, Amine oxidase [flavin-containing] B. As to the kind of experiment: Reversible inhibition of human MAO-B assessed as residual enzyme activity at 4 fold IC50 incubated for 15 mins and measured before dialysis relative to control. A digest of the protocol: as §2

For the compound `O=C(NCCN1CCOCC1)c1ccc(Cl)cc1` [MOCLOBEMIDE], the Activity in data set [1] came to 0.41 nmol/min/mg; in [3], 93.77%; in data set [4] it was 0.33 µg/g; in data set [5], 36%; in data set [6], 0.78 µg/g; in [7], 89.55%. Besides, the Activity in data set [9] was 0.4 nmol/min/mg; in data set [10] it was 0.82 µg/g; in data set [11] it was 0.41 nmol/min/mg; in [13], 0.32 µg/g; in data set [14] it was 0.79 µg/g; in data set [15], 0.3 µg/g. The Activity in data set [16] amounted to 88%. Further, the viability at 2 h, 15 µM in data set [2] worked out at 88.5%. Also, the viability at 2 h, 7.5 µM in [8] amounted to 90.8%. In [12], the viability at 2 h, 30 µM was 86%. Moreover, the outcome with Mus musculus was Active.
Regarding `COc1ccc(C2=NN(C(=O)Cn3c(=O)oc4ccc(C)cc43)C(c3cccc(OC)c3OC)C2)cc1` (stereo not drawn), the Activity came out at 0.34 nmol/min/mg in data set [1]; 92.55% in data set [3]; 0.32 µg/g in data set [4]; 22.16% in data set [5]; 0.8 µg/g in data set [6]; 94.16% in [7]. The Activity amounted to 0.27 nmol/min/mg in [9]; 0.99 µg/g in [10]; 0.39 nmol/min/mg in data set [11]; 0.3 µg/g in data set [13]; 0.85 µg/g in [14]; 0.29 µg/g in [15]. Further, in [16], the Activity is 74.19%. The viability at 2 h, 15 µM in data set [2] worked out at 99.6%. Further, the viability at 2 h, 7.5 µM in data set [8] turned out to be 101%. Also, in data set [12], the viability at 2 h, 30 µM stood at 84.9%.

The values are drawn from ChEMBL document CHEMBL4706681, “New 2-Pyrazoline and Hydrazone Derivatives as Potent and Selective Monoamine Oxidase A Inhibitors” (J Med Chem, 2021).
